Screens: PubChem, several laboratories
Rows were chosen to be rich in hits. Some 4.6% of all compounds tested hit in one or more screens of this group.
NALP3 yeast inh: NALP3 inflammasome inhibitors in reconstituted yeast, primary screen, luminescence, uHTS | Yeast reconstituted NLRP3/ASC/caspase-1, beta-gal luminescence, 24 h | inhibition, % at 10 µM | 0.39% of 330,000 active | AID 2825, 2010;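 active = inhibition of 50% or more; inactive = inhibition below 50%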;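 also: plate controls were induced DMSO wells for no effect and uninduced yeast grown without galactose for full effect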
Arr AP2 block: inhibitors of beta-arrestin/AP2 binding, primary screen, biochemical, GPCR trafficking, flow cytometry | beta-arrestin 1 C-terminal peptide binding to AP2 beta2-adaptin appendage (human) | FITC-arrestin peptide / GST-AP2 beads; AP2 beta2 appendage carries R879A mutation | inhibition, % at 10 µM | 0.31% of 340,000 active | AID 504490, 2011;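 active = inhibition above a set limit, near 3 SD of compounds lacking own fluorescence, cut at about 54% in these data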;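 also: plate controls were DMSO wells for no effect and 5 µM unlabelled arrestin peptide for full effect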
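Assay system: GST-AP2 R879A bound to glutathione beads, E. coli-expressed; Medium: PBS with 0.05% Tween 20 and 0.1% BSA; Also added: fluorescein-tagged arrestin peptide at 50 nM final; Timing: 12 min plus 1 h, RT; Measured by: flow cytometry, FL1 (488/535 nm); Evaluation: percent drop in bead-associated FITC signal.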
NALP1 yeast inh: NALP1 inflammasome inhibitors in reconstituted yeast, colorimetric, S. cerevisiae, triplicate retest | S. cerevisiae NALP1/ASC/caspase-1 growth, X-gal OD620, 72 h | inhibition, % at 10 µM | 0.61% of 280,000 active | AID 2071, 2009; in the data active = inhibition mostly above about 24%, no sharp cut-off; inactive = mostly below about 32%
PolyA inhibitor: polyadenylation inhibitors in yeast reporter cells, primary screen, luminescence, S. cerevisiae | S. cerevisiae SKY197-pL101 polyadenylation reporter, beta-gal luminescence; efflux-impaired pdr1/pdr3 knockout yeast; score 100 = 6 SD above DMSO | activity score, % at 12 µM | 0.02% of 300,000 active;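 active = lowest replicate activity score at least 50, where 100 means six control SD above control mean; inconclusive = lowest score under 50 but half or more replicates reach 50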;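 also: yeast exposed to compound for 9 h at 30 °C; higher score means more reporter readthrough which indicates perturbed polyadenylation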
ALR H2O2 inh: inhibitors of human ALR sulfhydryl oxidase, primary screen, biochemical, H2O2 detection, HRP-luminol luminescence, single point. purified ALR, DTT oxidation. 3.8% of 290,000 active. inhibition, % (concentration not given with the values). FAD-linked sulfhydryl oxidase ALR (Homo sapiens), P55789;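 active = mean replicate inhibition above about 79%, with every replicate also reaching it, limit read from the data; inconclusive = only one of the two criteria met; inactive = mean below limit and not every replicate reaching it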
DSG3 Ab inh: inhibitors of pemphigus antibody binding to DSG3, primary screen, biochemical, bead-based, flow cytometry, scFv-GFP | binding (percent of control), % at 10 µM | AID 588358, 2011 | 0.48% of 310,000 active | DSG3-coupled beads, scFv-anti-DSG3-GFP binding; stronger effect = lower value;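 active = binding more than 3 SD below its plate's average and above zero; inconclusive = below that plate limit but binding exactly zero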;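 also: hits lower antibody fragment binding to DSG3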
Target sequence (P32926 whole entry, looked up, the tested form may be a part): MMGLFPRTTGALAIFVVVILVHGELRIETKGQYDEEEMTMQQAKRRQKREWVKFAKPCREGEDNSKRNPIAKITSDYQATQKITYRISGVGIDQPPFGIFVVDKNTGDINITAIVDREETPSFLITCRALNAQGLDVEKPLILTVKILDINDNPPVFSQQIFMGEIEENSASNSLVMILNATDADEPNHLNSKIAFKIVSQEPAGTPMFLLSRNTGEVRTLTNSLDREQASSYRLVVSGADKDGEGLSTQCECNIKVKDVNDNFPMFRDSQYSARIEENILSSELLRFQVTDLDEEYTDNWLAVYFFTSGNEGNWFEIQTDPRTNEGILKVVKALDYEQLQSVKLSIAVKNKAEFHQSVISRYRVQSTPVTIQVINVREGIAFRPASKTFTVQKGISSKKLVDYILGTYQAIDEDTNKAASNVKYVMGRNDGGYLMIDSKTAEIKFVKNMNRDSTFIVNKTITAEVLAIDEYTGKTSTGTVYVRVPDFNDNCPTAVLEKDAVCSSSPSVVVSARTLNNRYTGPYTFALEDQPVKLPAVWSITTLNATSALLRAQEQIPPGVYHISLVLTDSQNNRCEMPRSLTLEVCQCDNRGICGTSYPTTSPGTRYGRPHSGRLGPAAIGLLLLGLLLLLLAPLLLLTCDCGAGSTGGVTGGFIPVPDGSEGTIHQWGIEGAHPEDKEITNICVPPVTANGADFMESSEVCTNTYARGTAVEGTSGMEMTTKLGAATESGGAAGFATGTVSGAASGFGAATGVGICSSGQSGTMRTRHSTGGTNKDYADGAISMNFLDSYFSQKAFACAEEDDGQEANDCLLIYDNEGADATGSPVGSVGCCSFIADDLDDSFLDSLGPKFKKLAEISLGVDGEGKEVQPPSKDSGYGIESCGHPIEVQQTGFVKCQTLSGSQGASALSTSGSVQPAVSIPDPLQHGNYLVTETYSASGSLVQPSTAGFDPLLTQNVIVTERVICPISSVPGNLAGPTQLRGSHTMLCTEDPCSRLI
Starred values were filed as active, the others as inactive; ? = inconclusive; nt = no result given.

SMILES | NALP3 yeast inh | Arr AP2 block | NALP1 yeast inh | PolyA inhibitor | ALR H2O2 inh | DSG3 Ab inh
O=C1C(c2ccccc2)C2C=CC(C2)N1O (stereo not given) | nt | 1 | nt | nt | nt | 91
Nc1nc(SCC(=O)N2CCN(c3ccc(F)cc3)CC2)n[nH]1 | 29 | -8 | nt | nt | 94* | 102
CCOC(=O)c1[nH]ncc1CN1CCCC(C(=O)c2cc(Cl)ccc2OC)C1 (stereo not given) | 10 | 8 | 33* | 10 | 44 | 96
Cc1ccc(CNC(=O)c2cccc(-n3cnnn3)c2)cc1 | -1 | -11 | 43* | 1 | -4 | 104
O=C([O-])c1ccccc1-[n+]1c(-c2ccccc2)cc(-c2ccccc2)cc1-c1ccccc1 | -2 | 1 | nt | 12 | -28 | 105
N=c1oc2ccc3ccccc3c2cc1C(N)=S | 17 | 9 | 14 | -33 | -46 | 80*
COC(=O)c1ccc(C2C(C(=O)c3cc4ccccc4o3)=C(O)C(=O)N2c2cc(C)on2)cc1 (stereo not given) | 5 | 11 | 3 | -17 | 19 | 116
Cc1nonc1NC(=O)CSc1nnc(-c2ccoc2C)n1-c1cccc(Cl)c1 | 1 | 2 | 44* | 2 | 7 | nt
COc1cccc2cc(-c3nc(-c4cccs4)cs3)c(=O)oc12 | 20 | 99* | -3 | 0 | -4 | nt
CCc1ccccc1NC(=O)CN1CCN(CC(=O)NCc2ccc(Cl)cc2)CC1 | 14 | -10 | nt | nt | nt | 105
CN(CC(=O)NC(=O)NC1CCCCC1)CC(=O)Nc1ccc(OC(F)(F)F)cc1 | -3 | 8 | nt | nt | -19 | 102
Cc1cc(-c2n[nH]c(=S)n2/N=C/c2cccc(O)c2)n[nH]1 | 11 | 5 | -11 | 3 | 96* | 85
O=C(Cc1ccccc1)Nc1ccc2oc(=O)ccc2c1 | 10 | 12 | 36* | 4 | 11 | 101
Cc1nc(C#N)c(N/N=C/c2c(F)cccc2Cl)o1 | 15 | -9 | 23 | 9 | 98* | 104
CC(=O)NC1=C(N(C)C2CCS(=O)(=O)C2)C(=O)c2ccccc2C1=O (stereo not given) | 6 | 6 | 39 | -29 | 7 | 112
COCCn1c(SCC(=O)Nc2ccc(N3CCOCC3)cc2)nc2ccccc21 | 10 | 18 | 26 | 17 | 36 | 96
COc1ccc(Cl)cc1C=CC=Nc1ccccc1O | nt | 1 | nt | nt | nt | 96
CC1(C)CN(c2ccccc2)C(=O)[C@H]1CC(=O)Nc1ccccc1 | nt | nt | nt | nt | nt | 95
Cc1cc(/C=C(\C#N)C(=O)NCc2ccccc2)c(C)[nH]1 | nt | nt | nt | nt | nt | 98
O=C1NN(c2cccc(Br)c2)C(=O)/C1=C\c1ccc(O)cc1 | 7 | 7 | 12 | -4 | 98* | 118
COc1ccc(N2CCN(C3CC(=O)N(Cc4ccccc4)C3=O)CC2)cc1 (stereo not given) | 5 | 11 | 9 | -1 | 92* | 100
Cc1ccc(Cn2c(=N)c(C#N)cc3c(=O)n4cccc(C)c4nc32)cc1 | 1 | nt | 16 | 3 | -5 | nt
COc1cccc(/C=C/C(=O)c2ccc[nH]2)c1 | -5 | 5 | 42* | -15 | 29 | 97
COc1cc(O)cc2c1[C@@H]1Oc3c(ccc(O)c3CC=C(C)C)[C@@H]1CO2 | 1 | 15 | nt | -13 | 20 | 102
CCOC(=O)c1sc(N2C(=O)C(O)=C(C(=O)c3ccco3)C2c2ccc([N+](=O)[O-])cc2)nc1C (stereo not given) | 13 | -8 | 4 | 1 | nt | 114
SMILES | NALP3 yeast inh | Arr AP2 block | NALP1 yeast inh | PolyA inhibitor | ALR H2O2 inh | DSG3 Ab inh
Cc1c(C(=O)N(Cc2ccccc2)C(C)C)oc2ccc(S(=O)(=O)N3CCOCC3)cc12 | 2 | 0 | 14 | -31 | nt | 102
N#C/C(=N\Nc1ccc(Cl)cc1)C(=N)N1CCCCC1 | 6 | -5 | 3 | -11 | nt | 109
CC(c1nnc(SCC(=O)Nc2cccnc2Cl)n1Cc1ccccc1)N(C)C (stereo not given) | 5 | 2 | 9 | 3 | 87* | 84
CCOn1c(=O)c(-c2cc3ccccc3o2)[n+]([O-])c2ccccc21 | 15 | -4 | -6 | -8 | 93* | 82
O=S(=O)(c1cccc(-c2cn3cc(Cl)ccc3n2)c1)N1CCOCC1 | -31 | -8 | -17 | 4 | 32 | 97
CCN(CC)c1ccc(NC(=O)CSc2nc(C)cc(=O)[nH]2)cc1 | 16 | 10 | -7 | 12 | 99* | 100
N#CC1=C(N)Oc2n[nH]c(-c3cccs3)c2C1c1ccco1 (stereo not given) | 21 | 0 | 7 | 11 | 75* | 104
O=C(Nc1ccc(Oc2cccnc2)cc1)C1CCN(Cc2cccc(Cl)c2)CC1 | 25 | 2 | 36* | 9 | -6 | nt
COc1ccc(C(C)NC(=O)Cc2cccs2)cc1OC (stereo not given) | 20 | -4 | 4 | 3 | -10 | 108
Cc1ccc(N2C(=O)CSC2c2cccnc2)c(Cl)c1 (stereo not given) | 23 | 11 | nt | -10 | nt | nt
CCc1cc2cc(C)c(C)cc2nc1SCC(=O)Nc1cc(C)on1 | 7 | 7 | 11 | 3 | -1 | 60*
COCCN1Cc2cccc(C(=O)NCCc3ccccc3)c2C1=O | 11 | -4 | 16 | 2 | -18 | 89
c1ccc(Nc2c(-c3ccco3)nc3ccccn23)cc1 | 9 | 15 | 17 | 11 | 98* | 119
CC(=O)c1ccc(NC(=S)Nc2ccc3[nH]c(=O)[nH]c3c2)cc1 | 9 | 11 | 13 | 8 | -13 | 93
N#Cc1ccc(-c2ccc(F)cc2)nc1Oc1ccc(F)cc1 | -9 | -1 | 2 | -9 | -10 | 82*
FC(F)(F)c1cccc(Oc2cc(C(F)(F)F)nc(-c3ccccn3)n2)c1 | 5 | 4 | -3 | -5 | -9 | nt
Cc1ccc(C)c(NC(=O)NCCN2CCCCC2)c1 | 4 | -6 | 10 | 3 | -2 | 114
NCCN1C(=O)S/C(=C\c2ccc3c(c2)OCO3)C1=O | 14 | 8 | 16 | -2 | 92* | 101
CC1CCCC(NC(=O)COC(=O)CSc2ccc3ccccc3c2)C1C (stereo not given) | 23 | 2 | 25 | -4 | 99* | 117
O=c1cc(-c2ccc(O)c(O)c2)oc2cc(O)c(C3OC(CO)C(O)C(O)C3O)c(O)c12 (stereo not given) | 15 | 7 | -16 | -5 | 99* | 96
